The values below come from ChEMBL document CHEMBL4765325, “Discovery of dihydropyrrolidones as novel inhibitors against influenza A virus” (Eur J Med Chem, 2020).

Where only a bound is given, the exact number is not on record here.

Data set [1] can be described thus: Selectivity index, ratio of CC50 for dog MDCK cells to IC50 for antiviral activity against Influenza A virus (A/Puerto Rico/8/34(H1N1)) harboring NA H274Y mutant. It is filed as toxicity. The conditions noted are these: read-out: Ratio CC50/IC50. The method in brief:
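SI = CC50/IC50, both from MTT read-outs in MDCK cells in triplicate. Cytotoxicity: 2 × 10⁴ cells/well, overnight at 37 °C with 5% CO2, then compound at 1.56–400 µM for 48 h, MTT 4 h, DMSO, A570. Antiviral: cells infected 1 h, washed, then cultured 48 h in DMEM with TPCK and two-fold serial compound dilutions.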

The next data set deals with Influenza A virus. As to the kind of experiment: Antiviral activity against Influenza A virus (A/Puerto Rico/8/34(H1N1)) harboring NA H274Y mutant infected in dog MDCK cells assessed as reduction in virus-induced cytopathogenicity incubated for 48 hrs by microscopic analysis. Type of data set: functional, organism-based, A/Puerto Rico/8/1934(H1N1). The method in brief:
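MDCK cells were infected with each IAV strain at 100TCID₅₀ for 1 h, then washed twice with PBS. They were cultured 48 h in DMEM with two-fold serial compound dilutions and 1 mg/ml TPCK. Antiviral activity was read by an MTT-based method, giving IC₅₀ from triplicate wells as mean SD.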
Background: Protection from cytopathic effect is a common read-out in antiviral testing.

By IC50 is commonly meant the concentration that gives 50% inhibition. With `CCOC(=O)C1=C(Nc2ccc(C(F)(F)F)cc2)C(=O)N(c2ccc(C(F)(F)F)cc2)C1c1ccccc1` (configuration not stated), in data set [1], the selectivity ratio is above 61.6. Besides, the half-maximal inhibitory concentration (IC50) in the data set with Influenza A virus worked out at 6.48 µM.
